Here are results for seven compounds from ChEMBL document CHEMBL2163309, “Discovery of novel 2-aryl-4-benzoyl-imidazole (ABI-III) analogues targeting tubulin polymerization as antiproliferative agents” (J Med Chem, 2012).

pIC50: −log10 of the molar value. Activity calls are given as the source filed them. No cut-off for these calls is given here.

The species entered for experiment [1] is Bos taurus. The experiment can be described thus: Inhibition of bovine brain tubulin polymerization measured for every 1 min for 20 mins by spectrophotometer analysis. An outline of the steps: (§1)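 Bovine brain tubulin (>97% pure), 0.4 mg per assay, exposed to test compound at 5 or 10 μM in 5% DMSO vehicle, with a DMSO-only control and colchicine 5 μM as positive control. Polymerization followed by absorbance at 340 nm at 37 °C, read every minute for 20 min. Percent inhibition of polymerization taken at 20 min.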

The species entered for experiment [2] is Bos taurus. The experiment is described as follows: Inhibition of bovine brain tubulin polymerization at 5 uM measured for every 1 min for 20 mins by spectrophotometer analysis. A digest of the protocol: as §1
For experiment [3], the species on record is Bos taurus. The experiment is described as follows: Inhibition of bovine brain tubulin polymerization at 10 uM measured for every 1 min for 20 mins by spectrophotometer analysis. An outline of the steps: as §1
Experiment [4] in a line: Antiproliferative activity against human paclitaxel-resistant PC3-TxR cells after 48 hrs by SRB assay. Type of experiment: functional, cell-based.
Another experiment relates to DU-145. The experiment is described as follows: Antiproliferative activity against human DU145 cells after 48 hrs by SRB assay. Particulars: DU-145, 48 h. The experiment is classed as functional, cell-based. A digest of the protocol:
(§2)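 Run as part of a panel of two human metastatic melanoma lines (A375, WM164) and three human prostate cancer lines (LNCaP, PC-3, Du 145), following previously described methods. Colchicine served as the positive control.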
A general note: Sulforhodamine B stains cellular protein and so reports cell mass.

For experiment [5], the system named is PC-3. The experiment is described as follows: Antiproliferative activity against human PC3 cells after 48 hrs by SRB assay. Type of experiment: functional, cell-based. The settings on record: PC-3, 48 h.
Another experiment deals with LNCaP. The experiment is described as follows: Antiproliferative activity against human LNCAP cells after 48 hrs by SRB assay. The experiment is classed as functional, cell-based.
Experiment [6] in a line: Antiproliferative activity against human WM164 cells after 48 hrs by SRB assay. Particulars: WM164, 48 h. The experiment is classed as functional, cell-based.
The next experiment relates to A-375. The experiment is described as follows: Antiproliferative activity against human A375 cells after 48 hrs by SRB assay. The settings on record: A-375, 48 h. Type of experiment: functional, cell-based. A digest of the protocol:
as §2

For another experiment, the species on record is Homo sapiens. Particulars: 10 to 1000 nM.
Experiment [7] relates to PC-3. The experiment is described as follows: Resistance index, ratio of IC50 for human paclitaxel-resistant PC3-TxR cells to IC50 for human PC3 cells.

The inhibition is the change of the read-out against control, counted positive when it falls. In general, pIC50 refers to the negative decadic logarithm of the IC50, by convention in mol/L. A higher pIC50 goes with a small IC50. As for `COc1cc(C(=O)c2cnc(-c3c[nH]c4ccccc34)[nH]2)cc(OC)c1OC` [SABIZABULIN], the inhibition entry was “Dose-dependent effect” in the experiment listed under Bos taurus [1] and 70% in the experiment listed under Bos taurus [2]. For the same compound, the inhibition result in the experiment filed under Bos taurus [3] was “Active”. For the same compound, the pIC50 is 8.43 in experiment [4]; 8.41 in the experiment with DU-145; 8.43 with PC-3 [5]; 8.55 in the experiment on LNCaP; 8.28 in [6]; 8.49 in the experiment on A-375. The inhibition result in the experiment listed under Homo sapiens was “inactive”. In addition, the “Ratio IC50” value in the experiment on PC-3 [7] is 1.

Take `CC(=O)O[C@H]1C(=O)[C@@]2(C)[C@H]([C@H](OC(=O)c3ccccc3)[C@]3(O)C[C@H](OC(=O)[C@H](O)[C@@H](NC(=O)c4ccccc4)c4ccccc4)C(C)=C1C3(C)C)[C@]1(OC(C)=O)CO[C@@H]1C[C@@H]2O` [PACLITAXEL]: the results for the pIC50 (in [4]; with PC-3 [5]) were 6.73 and 9.40, respectively.

On to `COc1cc(C(=O)c2c[nH]c(-c3cn(S(=O)(=O)c4ccccc4)c4ccccc34)n2)cc(OC)c1OC`, for which the inhibition entry in the experiment filed under Bos taurus [1] is “Dose-dependent effect”; in the experiment listed under Bos taurus [2], 67%; in the experiment listed under Bos taurus [3], 85%. Further, the pIC50 was 7.56 in experiment [4]; 6.72 in the experiment on DU-145; 7.48 in the experiment with PC-3 [5]; 6.97 with LNCaP; 6.78 in experiment [6]; 6.38 in the experiment with A-375. For the same compound, the “Ratio IC50” value with PC-3 [7] was determined as 0.9.

Consider `COc1cc2c(c(OC)c1OC)-c1ccc(OC)c(=O)cc1[C@@H](NC(C)=O)CC2` [COLCHICINE], for which the pIC50 was 7.95 in the experiment on DU-145; 7.94 with PC-3 [5]; 7.79 with LNCaP; 7.54 in experiment [6]; 7.69 in the experiment with A-375.

As to `COc1cc(C(=O)c2c[nH]c(-c3csc4ccccc34)n2)cc(OC)c1OC`, the inhibition entry was “Dose-dependent effect” in the experiment filed under Bos taurus [1] and 30% in the experiment listed under Bos taurus [3]. Moreover, the inhibition result in the experiment filed under Bos taurus [2] was “inactive”. Besides, the pIC50 in experiment [4] was 7.01; in the experiment on DU-145 it was 7.29; with PC-3 [5], 7.68; with LNCaP, 7.54; in [6], 7.34; in the experiment on A-375, 7.39. Moreover, the “Ratio IC50” value in the experiment on PC-3 [7] is 0.9.

Regarding `COc1cc(C(=O)c2cn(C)c(-c3cn(C)c4ccccc34)n2)cc(OC)c1OC`, the figures for the inhibition result in the experiment filed under Bos taurus [1], in the experiment filed under Bos taurus [2] and in the experiment listed under Bos taurus [3] were “Dose-dependent effect”, 65% and 80%, respectively. Further, the pIC50 in experiment [4] is 7.65; with DU-145, 7.12; in the experiment with PC-3 [5] it was 7.68; in the experiment on LNCaP, 7.44; in experiment [6], 7.62; with A-375 it was 7.73. Also, in the experiment on PC-3 [7], the “Ratio IC50” value came to 1.1.

`COc1cc(C(=O)c2c[nH]c(-c3coc4ccccc34)n2)cc(OC)c1OC`: the inhibition result in the experiment filed under Bos taurus [1] is “Dose-dependent effect”; in the experiment filed under Bos taurus [2], 30%; in the experiment filed under Bos taurus [3], 60%. The pIC50 in experiment [4] is 7.37; in the experiment with DU-145, 7.35; in the experiment on PC-3 [5], 7.48; in the experiment with LNCaP, 7.85; in experiment [6], 7.13; in the experiment with A-375, 7.27. Besides, in the experiment with PC-3 [7], the “Ratio IC50” value came to 1.
